Assay results reported in ChEMBL document CHEMBL4038284, “Synthesis of novel quinoline-based 4,5-dihydro-1H-pyrazoles as potential anticancer, antifungal, antibacterial and antiprotozoal agents” (Eur J Med Chem, 2017).
Converted amounts (≈) assume the structure as drawn. The source made the active and inactive calls. The rule behind the calls is not given here.

What was measured:
Klebsiella pneumoniae = assay: Antibacterial activity against carbapenemase positive Klebsiella pneumoniae BAA 1705 after 24 hrs by resazurin dye based microdilution assay; assay type: functional; conditions: BAA 1705, 24 h
Procedure, shortened: (§1)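 MIC taken as the lowest concentration giving visible inhibition and/or by resazurin (1 mg/mL). Gentamicin was the control. Run in duplicate, repeated at least three times.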

Leishmania panamensis = assay: Antileshmanial activity against EpiR/GFP fused Leishmania panamensis MHOM/CO/87/UA140 intracellular amastigotes infected in human […] cells after 72 hrs by flow cytometric method; assay type: functional, cell-based; conditions: MHOM/CO/87/UA140, 72 h
Procedure, shortened: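 PMA-treated U-937 cells (3 × 10^5 cells/mL) infected with stationary-phase GFP L. panamensis promastigotes (15:1), 3 h at 34 °C, then washed. After 24 h, compounds added at 50, 12.5, 3.125 and 0.78 µg/mL for 72 h at 37 °C. EC50 by Probit; triplicate, two experiments.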

K562 = assay: Growth inhibition of human K562 cells at 10 uM incubated for 48 hrs by sulforhodamine B assay; assay type: functional, cell-based
Procedure, shortened: (§2)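 NCI 60-line panel, single 10 μM dose. Cells were grown in RPMI-1640 with 5% FBS and 2 mM L-glutamine and pre-incubated 24 h before compound addition (DMSO stock). Exposure was 48 h at 37 °C, 5% CO2. Cells were fixed with cold TCA (10% final), stained with 0.4% SRB, bound dye dissolved in 10 mM Tris base, A515 read. Growth was taken relative to time-zero and untreated control plates.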

MOLT-4 = assay: Growth inhibition of human MOLT4 cells at 10 uM incubated for 48 hrs by sulforhodamine B assay; assay type: functional, cell-based; procedure, shortened: as §2
SR = assay: Growth inhibition of human SR cells at 10 uM incubated for 48 hrs by sulforhodamine B assay; assay type: functional, cell-based
Procedure, shortened: (§3)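 NCI-60 single-dose screen at 10 µM for 48 h. Cells were grown in RPMI-1640 with 5% FBS and 2 mM L-glutamine and preincubated 24 h before compound. Time-zero plates were TCA-fixed at compound addition. After exposure, cells were TCA-fixed, stained with SRB and read at 515 nm. Percentage growth was calculated against time-zero and untreated-control absorbances.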

NCI-H226 = assay: Growth inhibition of human NCI-H226 cells at 10 uM incubated for 48 hrs by sulforhodamine B assay; assay type: functional, cell-based; procedure, shortened: as §2
NCI-H460 = assay: Growth inhibition of human NCI-H460 cells at 10 uM incubated for 48 hrs by sulforhodamine B assay; assay type: functional, cell-based; procedure, shortened: as §2
HT-29 = assay: Growth inhibition of human HT-29 cells at 10 uM incubated for 48 hrs by sulforhodamine B assay; assay type: functional, cell-based; procedure, shortened: as §2
SW-620 = assay: Growth inhibition of human SW620 cells at 10 uM incubated for 48 hrs by sulforhodamine B assay; assay type: functional, cell-based; procedure, shortened: as §3
SF-295 = assay: Growth inhibition of human SF295 cells at 10 uM incubated for 48 hrs by sulforhodamine B assay; assay type: functional, cell-based; procedure, shortened: as §2
SF-539 = assay: Growth inhibition of human SF539 cells at 10 uM incubated for 48 hrs by sulforhodamine B assay; assay type: functional, cell-based; procedure, shortened: as §2
Malme-3M = assay: Growth inhibition of human MALME-3M cells at 10 uM incubated for 48 hrs by sulforhodamine B assay; assay type: functional, cell-based; procedure, shortened: as §2
M14 = assay: Growth inhibition of human M14 cells at 10 uM incubated for 48 hrs by sulforhodamine B assay; assay type: functional, cell-based; procedure, shortened: as §2
MDA-MB-435 = assay: Growth inhibition of human MDA-MB-435 cells at 10 uM incubated for 48 hrs by sulforhodamine B assay; assay type: functional, cell-based; procedure, shortened: as §2
786-0 = assay: Growth inhibition of human 786-0 cells at 10 uM incubated for 48 hrs by sulforhodamine B assay; assay type: functional, cell-based
Procedure, shortened: (§4)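 NCI 60-cell-line screen at a single 10 µM dose. Cells in RPMI-1640 with 5% FBS and 2 mM L-glutamine, pre-incubated 24 h, then treated for 48 h at 37 °C. TCA fixation, sulforhodamine B staining, absorbance at 515 nm. Percentage growth calculated against time-zero and untreated controls.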

CAKI-1 = assay: Growth inhibition of human Caki1 cells at 10 uM incubated for 48 hrs by sulforhodamine B assay; assay type: functional, cell-based; procedure, shortened: as §4
PC-3 = assay: Growth inhibition of human PC3 cells at 10 uM incubated for 48 hrs by sulforhodamine B assay; assay type: functional, cell-based; procedure, shortened: as §2
BT-549 = assay: Growth inhibition of human BT549 cells at 10 uM incubated for 48 hrs by sulforhodamine B assay; assay type: functional, cell-based; procedure, shortened: as §4
MDA-MB-468 = assay: Growth inhibition of human MDA-MB-468 cells at 10 uM incubated for 48 hrs by sulforhodamine B assay; assay type: functional, cell-based; procedure, shortened: as §2
Cryptococcus neoformans [1] = assay: Antifungal activity against Cryptococcus neoformans ATCC 32264 incubated for 48 hrs under dark condition by broth microdilution method; assay type: functional; conditions: ATCC 32264, 48 h
Procedure, shortened: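 CLSI M27-A3 broth microdilution in RPMI-1640, DMSO ≤1%, compounds at 250-0.98 µg/mL final. Inoculum 1-5 × 10^3 CFU/mL. Incubated 48 h at 30 °C in a moist dark chamber, read at OD405. MIC80 and MIC50 taken from % inhibition dose-response curves (mean ± SEM, triplicate). Amphotericin B was the positive control.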

Candida albicans [2] = assay: Growth inhibition of Candida albicans ATCC 10231 at 250 ug/ml incubated for 48 hrs under dark condition by broth microdilution method relative to control; assay type: functional; conditions: ATCC 10231, 48 h, read-out: GI
Procedure, shortened: (§5)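 CLSI M27-A3 broth microdilution in RPMI-1640, DMSO ≤1%. Inoculum 1-5 × 10^3 CFU/mL. Incubated 48 h at 30 °C, dark. % inhibition = 100 − (OD405 test − sterility control)/(OD405 growth control − sterility control), with growth and sterility control wells. Triplicate.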

Candida albicans [3] = assay: Growth inhibition of Candida albicans ATCC 10231 at 125 ug/ml incubated for 48 hrs under dark condition by broth microdilution method relative to control; assay type: functional; conditions: ATCC 10231, 48 h, read-out: GI; procedure, shortened: as §5
Candida albicans [4] = assay: Growth inhibition of Candida albicans ATCC 10231 at 62.5 ug/ml incubated for 48 hrs under dark condition by broth microdilution method relative to control; assay type: functional; conditions: ATCC 10231, 48 h, read-out: GI; procedure, shortened: as §5
Cryptococcus neoformans [5] = assay: Growth inhibition of Cryptococcus neoformans ATCC 32264 at 250 ug/ml incubated for 48 hrs under dark condition by broth microdilution method relative to control; assay type: functional; conditions: ATCC 32264, 48 h, read-out: GI; procedure, shortened: as §5
Cryptococcus neoformans [6] = assay: Growth inhibition of Cryptococcus neoformans ATCC 32264 at 7.8 ug/ml incubated for 48 hrs under dark condition by broth microdilution method relative to control; assay type: functional; conditions: ATCC 32264, 48 h, read-out: GI; procedure, shortened: as §5
Pseudomonas aeruginosa = assay: Antibacterial activity against Pseudomonas aeruginosa ATCC 27853 after 24 hrs by resazurin dye based microdilution assay; assay type: functional; conditions: ATCC 27853, 24 h; procedure, shortened: as §1
Neisseria gonorrhoeae = assay: Antibacterial activity against beta lactamase positive Neisseria gonorrhoeae ATCC 31426 by oxidase test; assay type: functional
Procedure, shortened: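 Agar dilution MIC on GC agar with 1% isovitalex containing increasing compound concentrations. Plates inoculated with about 1×10^4 CFU (5 µL). MIC is the lowest concentration that inhibited growth, with growth confirmed by oxidase test. Run in duplicate, repeated at least three times.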

Row | Compound | MIC (Klebsiella pneumoniae) [µg/mL] | EC50 (Leishmania panamensis) [µg/mL] | growth inhibition (GI) (K562) | growth inhibition (GI) (MOLT-4) | growth inhibition (GI) (SR) | growth inhibition (GI) (NCI-H226) | growth inhibition (GI) (NCI-H460) | growth inhibition (GI) (HT-29) | growth inhibition (GI) (SW-620) | growth inhibition (GI) (SF-295) | growth inhibition (GI) (SF-539) | MIC50 (Cryptococcus neoformans [1]) [µg/mL] | MIC80 (Cryptococcus neoformans [1]) [µg/mL] | inhibition of growth at 250 µg/mL (Candida albicans [2]) [%] | inhibition of growth at 125 µg/mL (Candida albicans [3]) [%] | inhibition of growth at 62.5 µg/mL (Candida albicans [4]) [%] | inhibition of growth at 250 µg/mL (Cryptococcus neoformans [5]) [%] | inhibition of growth at 7.8 µg/mL (Cryptococcus neoformans [6]) [%] | MIC (Pseudomonas aeruginosa) [µg/mL] | MIC (Neisseria gonorrhoeae) [µg/mL] | other results
1 | Clc1ccc(C2=NN(c3cc(Cl)cc(Cl)c3)C(c3cccc(Nc4ccnc5cc(Cl)ccc45)c3)C2)cc1 (stereo unspecified) | > 1000 | 12 (≈ 20.8 µM) | inactive | inactive | inactive | inactive | inactive | inactive | inactive | inactive | inactive | ≥ 250 | ≥ 250 | 35 | 31.5 | 13.8 | 8.42 | 0 | > 1000 | > 1000 | growth inhibition (GI) (Malme-3M): inactive; growth inhibition (GI) (M14): inactive; growth inhibition (GI) (MDA-MB-435): inactive; growth inhibition (GI) (786-0): inactive; growth inhibition (GI) (CAKI-1): inactive; growth inhibition (GI) (PC-3): inactive; growth inhibition (GI) (BT-549): inactive; growth inhibition (GI) (MDA-MB-468): inactive
2 | O=CN1N=C(c2ccc(Cl)cc2)CC1c1cccc(Nc2ccnc3cc(Cl)ccc23)c1 (stereo unspecified) | > 1000 | 281 (≈ 609 µM) | Active | Active | Active | Active | Active | Active | Active | Active | Active | 31.2 (≈ 67.7 µM) | ≥ 250 | 67.5 | 35.7 | 28.2 | 79.9 | 39.5 | > 1000 | > 1000 | growth inhibition (GI) (Malme-3M): Active; growth inhibition (GI) (M14): Active; growth inhibition (GI) (MDA-MB-435): Active; growth inhibition (GI) (786-0): Active; growth inhibition (GI) (PC-3): Active; growth inhibition (GI) (BT-549): Active; growth inhibition (GI) (MDA-MB-468): Active
3 | O=Cc1cccc(Nc2ccnc3cc(Cl)ccc23)c1 | 250 (≈ 884 µM) | 0.96 (≈ 3.4 µM) |  |  |  |  |  |  |  |  |  | 250 (≈ 884 µM) | 250 (≈ 884 µM) | 59.2 | 34.8 | 19.6 | 100 | 5.93 | > 1000 | 500 (≈ 1770 µM) | 
